Compound activity as filed in PubChem.
The list is not random: actives were taken first. Their share in the collection is about 1.5%.
HNF4A DNA FP: change in binding of human HNF4A to DNA, primary screen, biochemical, fluorescence polarization, FITC-DNA; Hepatocyte nuclear factor 4-alpha (Homo sapiens), P41235; 1 h; actives 0.3% (n = 360,000); activity change, % at 10 µM; in the data active = activity change above about 30%, passing the limit was not always enough
Rpn11 block: Rpn11 (PSMD14) deubiquitinase inhibitors, primary screen, biochemical, fluorescence polarization, uHTS | actives 0.59% (n = 360,000) | calls only at 20 µM | human 26S proteasome, Ub4-pepOG fluorescence polarization; 20S core pre-blocked with epoxomicin | 26S proteasome non-ATPase regulatory subunit 14 (Homo sapiens), O00487;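 active = inhibition at 20 µM, scaled to each plate's controls, above about 33%, limit read from the data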
Target sequence (O00487 whole entry, looked up): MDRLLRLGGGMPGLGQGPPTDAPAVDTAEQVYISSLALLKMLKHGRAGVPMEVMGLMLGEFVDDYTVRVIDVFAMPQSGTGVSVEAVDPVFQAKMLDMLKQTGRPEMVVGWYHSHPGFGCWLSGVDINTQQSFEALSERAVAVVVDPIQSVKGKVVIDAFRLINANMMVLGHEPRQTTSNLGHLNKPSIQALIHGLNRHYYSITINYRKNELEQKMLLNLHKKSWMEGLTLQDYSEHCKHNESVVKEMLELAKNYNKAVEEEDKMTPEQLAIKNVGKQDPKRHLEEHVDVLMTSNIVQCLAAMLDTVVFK
CSN inh: inhibitors of CSN-mediated cullin deneddylation, primary screen, biochemical, fluorescence polarization, uHTS | actives 0.38% (n = 360,000) | Purified CSN, SCF-Nedd8-OG deneddylation | inhibition, % at 12.5 µM;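 active = pattern-corrected inhibition above about 35%, with an unprinted fluorescence ratio check between 0.5 and 1.5, limit read from the data, passing the limit was not always enough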;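 also: 0% = enzyme with substrate and 100% = substrate without enzyme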
Target sequence (Q92905 whole entry, looked up, one chain of several): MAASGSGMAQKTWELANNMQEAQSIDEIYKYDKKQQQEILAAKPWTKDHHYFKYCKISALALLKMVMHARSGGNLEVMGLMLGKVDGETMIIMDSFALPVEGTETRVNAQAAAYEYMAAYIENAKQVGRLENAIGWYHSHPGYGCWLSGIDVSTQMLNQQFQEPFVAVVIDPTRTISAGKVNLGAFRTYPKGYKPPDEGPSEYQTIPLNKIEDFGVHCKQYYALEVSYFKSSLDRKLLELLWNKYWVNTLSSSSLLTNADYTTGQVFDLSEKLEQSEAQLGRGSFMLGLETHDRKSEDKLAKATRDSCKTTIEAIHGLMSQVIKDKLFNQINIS
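Material: purified human Csn5 enzyme expressed in HEK293T cells / Medium: Tris buffer pH 7.5, NaCl, DTT, Tween-20, trehalose, ovalbumin / Compound dosing: 12.5 µM single point / Schedule: 90 min incubation of compound, enzyme and substrate at room temperature / Signal: fluorescence polarization of the substrate / Control set: no-enzyme wells high, enzyme-with-substrate wells low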
TPT1 inhibitor: Candida albicans TPT1 enzyme inhibitors, primary screen, biochemical, fluorescence polarization; recombinant caTPT1, FP RNA substrate dephosphorylation; inhibition, % at 5 µM; actives 0.81% (n = 300,000);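 active = inhibition above the mean of all tested compounds plus 3 SD, set per screening campaign, cut at about 24% in these data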;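 also: plate controls were DMSO alone for no effect and ferristatin control at 100 nM for full effect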
caTPT1 confirm: Candida albicans TPT1 inhibitors, confirmation, biochemical, fluorescence polarization, triplicate. actives 74% (n = 2,400). shares compounds with TPT1 inhibitor. AID 2149, 2009. recombinant caTPT1, RNase T1 coupled. inhibition, % at 5 µM;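 active = inhibition above the primary screen limit, the mean inhibition of all tested compounds plus 3 SD, cut at about 25% in these data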
RNase T1 counter: RNase T1 inhibitors, counter-screen for TPT1 inhibitor project, biochemical, fluorescence polarization. shares compounds with TPT1 inhibitor. RNase T1 cleavage, 1536-well. inhibition, % at 5 µM. actives 83% (n = 2,400). AID 2153, 2009;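 active = inhibition above the solvent-only control well mean plus 3 SD, limit set per screening run, cut at about 23% in these data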;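 also: plate controls were DMSO wells with enzyme for no effect and wells without RNase T1 for full effect; inhibitors block cleavage so intact labeled substrate keeps polarization high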
Rpn11 inh conf: Rpn11 (PSMD14) deubiquitinase inhibitors, confirmation, biochemical, fluorescence polarization, single concentration. purified human 26S proteasome, Ub4-pepOG fluorescence polarization; proteasome pretreated with epoxomicin. actives 29% (n = 1,900). inhibition, % at 20 µM. shares compounds with Rpn11 block
MMP-2 inh: MMP-2 enzyme inhibition, confirmation, counter-screen for RPN11 inhibitor project, biochemical, fluorescence, single concentration | shares compounds with Rpn11 block | actives 4% (n = 1,900) | recombinant MMP-2, FRET peptide cleavage fluorescence | AID 602330, 2012 | inhibition, % at 20 µM;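 also: human MMP-2 activated beforehand with APMA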
Thrombin inh: bovine thrombin protease inhibition, confirmation, counter-screen for Rpn11 inhibitor project, biochemical, fluorescence polarization, single concentration | inhibition, % at 20 µM | bovine thrombin cleavage of Ub4-pepOG | actives 13% (n = 1,900) | shares compounds with Rpn11 block;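 active = mean inhibition at least 40% at 20 µM, or signal 3 deviations below plate average, so some actives read negative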;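 also: plate controls were thrombin with DMSO for no effect and buffer wells lacking thrombin for full effect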
The depositor's hits bear a star; i = inactive; . = not tested or not shown; + = active, no number. Rule as the data show it, unless noted: active = inhibition above about 40%; inactive = the rest.

SMILES | HNF4A DNA FP | Rpn11 block | CSN inh | TPT1 inhibitor | caTPT1 confirm | RNase T1 counter | Rpn11 inh conf | MMP-2 inh | Thrombin inh
CS(=O)(=O)Nc1cccc(NC(=O)c2cccc3c(-c4cccc(C(N)=O)c4)coc23)c1 | 0 | i | -3 | . | . | . | . | . | .
CCCC1=NN2C(=N)/C(=C\c3ccc(SCc4ccco4)o3)C(=O)N=C2S1 | 30 | + | 76* | 43* | 47* | 60* | 40* | -5 | 23
Cc1ccc(CCN2CC(C(=O)NCCCN3CCC(C)CC3)CC2=O)cc1 (centres undefined) | -5 | i | 2 | 0 | . | . | . | . | .
COc1ccc2c(C)cc(SCC(=O)N3CCOCC3)nc2c1 | 20 | + | 20 | 73* | 61* | 73* | 41* | -69 | 24
COc1cc(/C=C2/C(=O)NN(c3ccccc3)C2=O)cc(Br)c1O | 0 | + | 13 | 54* | 84* | 103* | 55* | 13 | 52*
C#CCN1CCc2onc(-c3ccccc3OC)c2C1=O | 2 | i | 2 | . | . | . | . | . | .
Cc1cc(NC(=O)/C(C#N)=C/c2ccc(-c3cccc(C(F)(F)F)c3)o2)n(-c2ccccc2)n1 | 25 | i | 0 | 10 | . | . | . | . | .
O=C(NCC(=O)N1CCC(Cc2ccccc2)CC1)c1ccccc1F | -3 | i | -1 | . | . | . | . | . | .
O=C(CSc1nc2[nH]ncc2c(=O)n1-c1ccccc1)N1CCCCCC1 | . | . | . | 1 | . | . | . | . | .
COc1cc(/C=C2/C(=O)NN(c3ccc(Cl)cc3)C2=O)cc(OC)c1O | 3 | + | 23 | 97* | 151* | 154* | 62* | -53 | 54*
Cc1nnc(SCc2nc3sc(C(=O)O)c(C)c3c(=O)[nH]2)s1 | -4 | i | 7 | 1 | . | . | . | . | .
N#C/C(=C\c1ccc(-c2ccccc2)cc1)c1nc(-c2ccco2)cs1 | 22 | + | 14 | 61* | 21 | 28* | -2 | -14 | -5
CCN(CC)c1ccc(C=C2C(=O)OC(C)(C(C)(C)C)OC2=O)cc1 (centres undefined) | 5 | . | 19 | 78* | 162* | 152* | . | . | .
COc1cccc(CNC(=O)CSc2nnc3c(n2)[nH]c2ccc(F)cc23)c1 | 1 | i | 1 | -1 | . | . | . | . | .
COc1cc(/C=N/N2C(=O)CSC2=S)ccc1O | 21 | + | 19 | 28* | 28* | 40* | . | . | .
O=C1CN(C(=O)COc2ccc([N+](=O)[O-])cc2Cl)c2ccccc2N1 | 1 | i | -2 | . | . | . | . | . | .
C=CCn1cnc2c(c1=O)c1nc3ccccc3nc1n2/N=C/c1cc(OC)c(OC)c(OC)c1 | 1 | i | -1 | 3 | . | . | . | . | .
COc1ccc(/C=N/Nc2ccc([N+](=O)[O-])cc2)cc1Cn1cc([N+](=O)[O-])cn1 | 13 | + | 4 | 108* | 83* | 92* | -3 | -23 | -4
Cc1ccc(F)c(S(=O)(=O)NC(=O)C2(C)CCN2C(=O)COc2ccc(Cl)cc2)c1 (centres undefined) | 1 | i | -1 | . | . | . | . | . | .
O=C1C=CC(=O)N1CCNc1ncc(C(F)(F)F)cc1Cl | 3 | i | 1 | . | . | . | . | . | .
O=C1/C(=C/c2ccc([N+](=O)[O-])cc2)C=C(c2ccccc2)N1c1ccccc1 | 25 | + | 11 | 35* | 12 | 23* | 8 | 17 | -2
CC(=O)c1nn(-c2cccc(Br)c2)cc1C(=O)c1ccco1 | -4 | i | 0 | 3 | . | . | . | . | .
CCOC(=O)c1c(Nc2ccc(Cl)cc2)sc(/C=C2\C=Nc3ccccc32)c1O | 45* | . | 18 | 36* | 46* | 54* | . | . | .
CCC(C)Nc1nc(CN2CCOCC2)nc2sc3c(c12)CCC3 (centres undefined) | 1 | i | 8 | 0 | . | . | . | . | .
NC(=O)CC(NC(=O)Cc1cccc2ccccc12)c1ccc(NC2CCN(Cc3ccccc3)CC2)c([N+](=O)[O-])c1 (centres undefined) | 8 | + | 19 | 26* | 29* | 40* | 24 | -38 | 11
SMILES | HNF4A DNA FP | Rpn11 block | CSN inh | TPT1 inhibitor | caTPT1 confirm | RNase T1 counter | Rpn11 inh conf | MMP-2 inh | Thrombin inh
O=C(Cc1ccc([N+](=O)[O-])cc1)NC(C(=O)O)C(O)c1cccc([N+](=O)[O-])c1 (centres undefined) | 2 | i | -2 | 0 | . | . | . | . | .
NS(=O)(=O)c1cc2c(cc1Cl)NC(Cc1ccccc1)NS2(=O)=O (centres undefined) | 6 | i | 6 | 43* | 5 | 12 | . | . | .
COc1cc(/C=C(\C#N)C(=O)N2CCc3ccccc32)ccc1O | 0 | + | 8 | 36* | 71* | 76* | 11 | -16 | 10
Cc1sc2nc(CSc3nc4ccccc4c(=O)n3CCCN3CCOCC3)[nH]c(=O)c2c1C | 34* | + | 17 | 57* | 67* | 77* | 89* | -33 | 38
CCC1S/C(=C(\C#N)C(N)=O)N(c2ccc(F)cc2)C1=O (centres undefined) | 1 | i | 2 | -2 | . | . | . | . | .
Cc1cc(N2CCCC2)ccc1/C=C1/C(=O)N(C)C(=S)N1C | 22 | + | 18 | 73* | 67* | 76* | 30 | -9 | 28
COC(=O)/C=c1/s/c(=C(/C#N)C(=O)N2CCOCC2)n(-c2ccccc2)c1=O | 2 | i | 3 | 0 | . | . | . | . | .
CCOC(=O)N1CCN(/C=C(\C#N)c2nc3ccccc3s2)CC1 | 29 | . | 6 | 75* | 44* | 54* | . | . | .
CC(C)(C)SCCNC(=O)c1ccc(CN2CCc3ccccc3C2)cc1 | -1 | i | 4 | 1 | . | . | . | . | .
